Results: ChEMBL document CHEMBL1153559, “Role of a sodium-dependent symporter homologue in the thermosensitivity of beta-lactam antibiotic resistance and cell wall composition in Staphylococcus aureus” (2008)
Values after ≈ are worked out from the molar mass of the structure shown. Bridge positions count the residues as written; N and C are the ends. Square brackets hold non-standard residues; d marks the D form. Peptide text beside a SMILES is read from it. * marks the point of attachment. Ileψ(thiazoline)Cys = CC[C@H](C)[C@H](N)C1=N[C@H](C(=O)*)CS1; dOrn = NCCC[C@@H](N)C(=O)O

How the values were obtained:
Format in all cases: functional
[1] = tested on: Staphylococcus aureus; test: Antimicrobial activity against methicillin-resistant Staphylococcus aureus COL at 42 degC by population analysis method
How it was run: (§1)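 Population analysis: S. aureus cultures were grown overnight in TSB, then plated at different cell concentrations on agar containing twofold serial methicillin concentrations. Colonies were counted after 48 h of incubation at 37 or 42°C, giving a methicillin resistance profile.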

[2] = tested on: Staphylococcus aureus; test: Antimicrobial activity against methicillin-resistant Staphylococcus aureus COL at 37 degC by population analysis method; how it was run: as §1
[3] = tested on: Staphylococcus aureus; test: Antimicrobial activity against methicillin-resistant Staphylococcus aureus COL transposon mutant C245 harboring Tn551 gene at 42 degC by population analysis method; how it was run: as §1
[4] = tested on: Staphylococcus aureus; test: Antimicrobial activity against SCCmec type 4 methicillin-resistant Staphylococcus aureus COL MW2-T expressing symporter gene smr1 at 42 degC incubated for 24 hrs by E-test
[5] = tested on: Staphylococcus aureus; test: Antimicrobial activity against SCCmec type 1 methicillin-resistant Staphylococcus aureus COL 404-T3 expressing symporter gene smr1 at 42 degC incubated for 24 hrs by E-test; settings: COL 404-T3, 24 h
[6] = tested on: Staphylococcus aureus; test: Antimicrobial activity against SCCmec type 1 methicillin-resistant Staphylococcus aureus COL 404 expressing symporter gene smr1 at 42 degC incubated for 24 hrs by E-test; settings: COL 404, 24 h
[7] = tested on: Staphylococcus aureus; test: Antimicrobial activity against SCCmec type 1 methicillin-resistant Staphylococcus aureus COL 319 expressing symporter gene smr1 at 42 degC incubated for 24 hrs by E-test; settings: COL 319, 24 h
[8] = tested on: Staphylococcus aureus; test: Antimicrobial activity against SCCmec type 1 methicillin-resistant Staphylococcus aureus COL RUSA11 expressing symporter gene smr1 at 42 degC incubated for 24 hrs by E-test; settings: COL RUSA11, 24 h
[9] = tested on: Staphylococcus aureus; test: Antimicrobial activity against SCCmec type 1 methicillin-resistant Staphylococcus aureus COL 404-T3 expressing symporter gene smr1 at 37 degC incubated for 24 hrs by E-test; settings: COL 404-T3, 24 h
[10] = tested on: Staphylococcus aureus; test: Antimicrobial activity against SCCmec type 4 methicillin-resistant Staphylococcus aureus COL MW2-T expressing symporter gene smr1 at 37 degC incubated for 24 hrs by E-test
[11] = tested on: Staphylococcus aureus; test: Antimicrobial activity against SCCmec type 1 methicillin-resistant Staphylococcus aureus COL E2125-T2 expressing symporter gene smr1 at 37 degC incubated for 24 hrs by E-test; settings: COL E2125-T2, 24 h
[12] = tested on: Staphylococcus aureus; test: Antimicrobial activity against SCCmec type 4 methicillin-resistant Staphylococcus aureus COL MW2 expressing symporter gene smr1 at 37 degC incubated for 24 hrs by E-test; settings: COL MW2, 24 h
[13] = tested on: Staphylococcus aureus; test: Antimicrobial activity against SCCmec type 1 methicillin-resistant Staphylococcus aureus COL 404 expressing symporter gene smr1 at 37 degC incubated for 24 hrs by E-test; settings: COL 404, 24 h
[14] = tested on: Staphylococcus aureus; test: Antimicrobial activity against SCCmec type 1 methicillin-resistant Staphylococcus aureus COL E3005-T4 expressing symporter gene smr1 at 42 degC incubated for 24 hrs by E-test; settings: COL E3005-T4, 24 h
[15] = tested on: Staphylococcus aureus; test: Antimicrobial activity against SCCmec type 1 methicillin-resistant Staphylococcus aureus COL D19455 expressing symporter gene smr1 at 42 degC incubated for 24 hrs by E-test; settings: COL D19455, 24 h
[16] = tested on: Staphylococcus aureus; test: Antimicrobial activity against SCCmec type 1 methicillin-resistant Staphylococcus aureus COL 319-T1 expressing symporter gene smr1 at 42 degC incubated for 24 hrs by E-test; settings: COL 319-T1, 24 h
[17] = tested on: Staphylococcus aureus; test: Antimicrobial activity against SCCmec type 1 methicillin-resistant Staphylococcus aureus COL E2125-T2 expressing symporter gene smr1 at 42 degC incubated for 24 hrs by E-test; settings: COL E2125-T2, 24 h
[18] = tested on: Staphylococcus aureus; test: Antimicrobial activity against SCCmec type 1 methicillin-resistant Staphylococcus aureus COL E3005-T4 expressing symporter gene smr1 at 37 degC incubated for 24 hrs by E-test; settings: COL E3005-T4, 24 h
[19] = tested on: Staphylococcus aureus; test: Antimicrobial activity against SCCmec type 4 methicillin-resistant Staphylococcus aureus COL MW2 expressing symporter gene smr1 at 42 degC incubated for 24 hrs by E-test; settings: COL MW2, 24 h
[20] = tested on: Staphylococcus aureus; test: Antimicrobial activity against SCCmec type 1 methicillin-resistant Staphylococcus aureus COL D19455 expressing symporter gene smr1 at 37 degC incubated for 24 hrs by E-test; settings: COL D19455, 24 h
[21] = tested on: Staphylococcus aureus; test: Antimicrobial activity against SCCmec type 1 methicillin-resistant Staphylococcus aureus COL D19455-T2 expressing symporter gene smr1 at 37 degC incubated for 24 hrs by E-test; settings: COL D19455-T2, 24 h
[22] = tested on: Staphylococcus aureus; test: Antimicrobial activity against SCCmec type 3 methicillin-resistant Staphylococcus aureus COL 301 expressing symporter gene smr1 at 37 degC incubated for 24 hrs by E-test; settings: COL 301, 24 h
[23] = tested on: Staphylococcus aureus; test: Antimicrobial activity against SCCmec type 1 methicillin-resistant Staphylococcus aureus COL E2125 expressing symporter gene smr1 at 42 degC incubated for 24 hrs by E-test; settings: COL E2125, 24 h
[24] = tested on: Staphylococcus aureus; test: Antimicrobial activity against SCCmec type 1 methicillin-resistant Staphylococcus aureus COL 319 expressing symporter gene smr1 at 37 degC incubated for 24 hrs by E-test; settings: COL 319, 24 h
[25] = tested on: Staphylococcus aureus; test: Antimicrobial activity against SCCmec type 1 methicillin-resistant Staphylococcus aureus COL E3005 expressing symporter gene smr1 at 37 degC incubated for 24 hrs by E-test; settings: COL E3005, 24 h
[26] = tested on: Staphylococcus aureus; test: Antimicrobial activity against SCCmec type 1 methicillin-resistant Staphylococcus aureus COL C245Td expressing symporter gene smr1 at 37 degC incubated for 24 hrs by E-test
[27] = tested on: Staphylococcus aureus; test: Antimicrobial activity against SCCmec type 1 methicillin-resistant Staphylococcus aureus COL C245Td expressing symporter gene smr1 at 42 degC incubated for 24 hrs by E-test
[28] = tested on: Staphylococcus aureus; test: Antimicrobial activity against SCCmec type 3 methicillin-resistant Staphylococcus aureus COL 301-T6 expressing symporter gene smr1 at 42 degC incubated for 24 hrs by E-test; settings: COL 301-T6, 24 h
[29] = tested on: Staphylococcus aureus; test: Antimicrobial activity against SCCmec type 3 methicillin-resistant Staphylococcus aureus COL 301-T6 expressing symporter gene smr1 at 37 degC incubated for 24 hrs by E-test; settings: COL 301-T6, 24 h
[30] = tested on: Staphylococcus aureus; test: Antimicrobial activity against SCCmec type 1 methicillin-resistant Staphylococcus aureus COL E3005 expressing symporter gene smr1 at 42 degC incubated for 24 hrs by E-test; settings: COL E3005, 24 h
[31] = tested on: Staphylococcus aureus; test: Antimicrobial activity against SCCmec type 1 methicillin-resistant Staphylococcus aureus COL E2125 expressing symporter gene smr1 at 37 degC incubated for 24 hrs by E-test; settings: COL E2125, 24 h
[32] = tested on: Staphylococcus aureus; test: Antimicrobial activity against SCCmec type 1 methicillin-resistant Staphylococcus aureus COL RUSA11-T3 expressing symporter gene smr1 at 37 degC incubated for 24 hrs by E-test; settings: COL RUSA11-T3, 24 h
[33] = tested on: Staphylococcus aureus; test: Antimicrobial activity against SCCmec type 1 methicillin-resistant Staphylococcus aureus COL 319-T1 expressing symporter gene smr1 at 37 degC incubated for 24 hrs by E-test; settings: COL 319-T1, 24 h
[34] = tested on: Staphylococcus aureus; test: Antimicrobial activity against SCCmec type 1 methicillin-resistant Staphylococcus aureus COL D19455-T2 expressing symporter gene smr1 at 42 degC incubated for 24 hrs by E-test; settings: COL D19455-T2, 24 h
[35] = tested on: Staphylococcus aureus; test: Antimicrobial activity against SCCmec type 1 methicillin-resistant Staphylococcus aureus COL RUSA11 expressing symporter gene smr1 at 37 degC incubated for 24 hrs by E-test; settings: COL RUSA11, 24 h
[36] = tested on: Staphylococcus aureus; test: Antimicrobial activity against SCCmec type 1 methicillin-resistant Staphylococcus aureus COL RUSA11-T3 expressing symporter gene smr1 at 42 degC incubated for 24 hrs by E-test; settings: COL RUSA11-T3, 24 h
[37] = tested on: Staphylococcus aureus; test: Antimicrobial activity against SCCmec type 3 methicillin-resistant Staphylococcus aureus COL 301 expressing symporter gene smr1 at 42 degC incubated for 24 hrs by E-test; settings: COL 301, 24 h

CC[C@H](C)[C@H](N)C1=N[C@H](C(=O)N[C@@H](CC(C)C)C(=O)N[C@H](CCC(=O)O)C(=O)N[C@H](C(=O)N[C@H]2CCCCNC(=O)[C@H](CC(N)=O)NC(=O)[C@@H](CC(=O)O)NC(=O)[C@H](Cc3cnc[nH]3)NC(=O)[C@@H](Cc3ccccc3)NC(=O)[C@H]([C@@H](C)CC)NC(=O)[C@@H](CCCN)NC2=O)[C@@H](C)CC)CS1 [BACITRACIN] ({Ileψ(thiazoline)Cys}-L[dE]IK[dOrn]I[dF]H[dD]N; lactam 4-C)
MIC [1]: 50 µg/mL (≈ 35.1 µM) | MIC [2]: 50 µg/mL (≈ 35.1 µM)

N[C@@H]1CONC1=O [CYCLOSERINE]
MIC [1]: 50 µg/mL (≈ 490 µM) | MIC [2]: 50 µg/mL (≈ 490 µM)

C[C@@H]1O[C@@H]1P(=O)(O)O [FOSFOMYCIN]
MIC [1]: 25 µg/mL (≈ 181 µM) | MIC [2]: 50 µg/mL (≈ 362 µM)

COc1cccc(OC)c1C(=O)N[C@@H]1C(=O)N2[C@@H]1SC(C)(C)[C@@H]2C(=O)O [METHICILLIN]
MIC [3]: 400 µg/mL (≈ 1050 µM)

Cc1onc(-c2ccccc2)c1C(=O)N[C@@H]1C(=O)N2[C@@H]1SC(C)(C)[C@@H]2C(=O)O [OXACILLIN]
MIC [4]: 0.75 µg/mL (≈ 1.87 µM) | MIC [5]: > 256 µg/mL | MIC [6]: 1 µg/mL (≈ 2.49 µM) | MIC [7]: 0.75 µg/mL (≈ 1.87 µM) | MIC [8]: 0.19 µg/mL (≈ 0.473 µM) | MIC [9]: > 256 µg/mL | MIC [10]: 8 µg/mL (≈ 19.9 µM) | MIC [11]: 128 µg/mL (≈ 319 µM) | MIC [12]: 0.75 µg/mL (≈ 1.87 µM) | MIC [13]: > 256 µg/mL | MIC [14]: 0.38 µg/mL (≈ 0.947 µM) | MIC [15]: 0.25 µg/mL (≈ 0.623 µM) | MIC [16]: > 256 µg/mL | MIC [17]: 0.5 µg/mL (≈ 1.25 µM) | MIC [18]: 12 µg/mL (≈ 29.9 µM) | MIC [19]: 0.75 µg/mL (≈ 1.87 µM) | MIC [20]: 1 µg/mL (≈ 2.49 µM) | MIC [21]: 64 µg/mL (≈ 159 µM) | MIC [22]: > 256 µg/mL | MIC [23]: 0.25 µg/mL (≈ 0.623 µM) | MIC [24]: > 256 µg/mL | MIC [25]: 1.5 µg/mL (≈ 3.74 µM) | MIC [26]: > 256 µg/mL | MIC [27]: > 256 µg/mL | MIC [28]: 16 µg/mL (≈ 39.9 µM) | MIC [29]: > 256 µg/mL | MIC [30]: 0.5 µg/mL (≈ 1.25 µM) | MIC [31]: 1 µg/mL (≈ 2.49 µM) | MIC [32]: 4 µg/mL (≈ 9.96 µM) | MIC [33]: > 256 µg/mL | MIC [34]: 0.25 µg/mL (≈ 0.623 µM) | MIC [35]: 0.5 µg/mL (≈ 1.25 µM) | MIC [36]: 0.25 µg/mL (≈ 0.623 µM) | MIC [37]: 1 µg/mL (≈ 2.49 µM)

CN(C)[C@@H]1C(O)=C(C(N)=O)C(=O)[C@@]2(O)C(O)=C3C(=O)c4c(O)cccc4[C@@](C)(O)[C@H]3C[C@@H]12 [TETRACYCLINE]
MIC [1]: 100 µg/mL (≈ 225 µM) | MIC [2]: 100 µg/mL (≈ 225 µM)

CN[C@H](CC(C)C)C(=O)N[C@H]1C(=O)N[C@@H](CC(N)=O)C(=O)N[C@H]2C(=O)N[C@H]3C(=O)N[C@H](C(=O)N[C@H](C(=O)O)c4cc(O)cc(O)c4-c4cc3ccc4O)[C@H](O)c3ccc(c(Cl)c3)Oc3cc2cc(c3O[C@@H]2O[C@H](CO)[C@@H](O)[C@H](O)[C@H]2O[C@H]2C[C@](C)(N)[C@H](O)[C@H](C)O2)Oc2ccc(cc2Cl)[C@H]1O [VANCOMYCIN]
MIC [1]: 3 µg/mL (≈ 2.07 µM) | MIC [2]: 1.5 µg/mL (≈ 1.04 µM)
